Measurements taken from ChEMBL document CHEMBL5584271, “Synthesis and Biological Analysis of Iso-dimethyltryptamines in a Model of Light-Induced Retinal Degeneration” (2024).
Activity calls are given as the source filed them. No cut-off for these calls is given here.

What was measured:
Mus musculus [1] = test: (§1) Protection against light-induced retinal degeneration in dark-adaptated BALB/c albino mouse assessed as reduction in ONL thinning at 10 mg/kg, ip dosed preincubated with compound for 15 to 30 mins of mydriasis followed by exposure to bright light at 15kLux for 30 mins by electroretinography analysis; assay type: functional, organism-based; conditions: time 45-60 min
Procedure, shortened: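 Dark-adapted BALB/c albino mice (5–8 weeks) were dosed ip at 10 mg/kg (vehicle 25% DMSO/75% saline) 30 min before 30 min of 15 kLux white light. Pupils were dilated with metaoxedrine/tropicamide at 30 and 15 min prior. One week later, OCT centred on the optic nerve head measured ONL thickness 500 μm from the ONH border, averaged over four quadrants. Analysis used Welch's ANOVA with Dunnett's T3 tests.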

Mus musculus [2] = test: as §1, with “ERG a- and b-wave amplitude deterioration” for “ONL thinning”; assay type: functional, organism-based; conditions: time 45-60 min
Procedure, shortened: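 BALB/c albino mice (5–8 weeks) were dark-adapted overnight and given 10 mg/kg ip in 25% DMSO/75% saline 30 min before light. Pupils were dilated with metaoxedrine (20 mg/mL) plus tropicamide (4 mg/mL) at 30 and 15 min prior. Freely moving mice received 30 min of 15 kLux white light. ERG a- and b-wave amplitudes were recorded one week later (10 cd·s/m2 stimulus). Analysis used Welch's ANOVA with Dunnett's T3 post hoc tests.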

[3] = biological target: T1, 5-hydroxytryptamine receptor 1A (Homo sapiens) (UniProt P08908); test: Binding affinity to 5-HT1A (unknown origin)
T1 sequence (whole entry): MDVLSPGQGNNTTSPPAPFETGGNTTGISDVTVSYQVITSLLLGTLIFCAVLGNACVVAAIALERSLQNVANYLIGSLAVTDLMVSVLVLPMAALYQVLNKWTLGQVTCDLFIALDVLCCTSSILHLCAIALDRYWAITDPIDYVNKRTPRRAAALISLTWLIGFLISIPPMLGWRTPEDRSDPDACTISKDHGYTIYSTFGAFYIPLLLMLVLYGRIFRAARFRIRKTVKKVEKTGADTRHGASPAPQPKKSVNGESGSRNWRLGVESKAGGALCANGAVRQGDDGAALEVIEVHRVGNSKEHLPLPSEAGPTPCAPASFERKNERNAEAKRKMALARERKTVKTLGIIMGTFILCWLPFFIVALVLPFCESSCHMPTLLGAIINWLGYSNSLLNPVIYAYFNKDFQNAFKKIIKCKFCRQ

[4] = biological target: 5-hydroxytryptamine receptor 2B (Homo sapiens) (UniProt P41595); test: Binding affinity to 5-HT2B (unknown origin)
[5] = biological target: T2, 5-hydroxytryptamine receptor 2C (Homo sapiens) (UniProt P28335); test: Binding affinity to 5-HT2C (unknown origin)
T2 sequence (whole entry): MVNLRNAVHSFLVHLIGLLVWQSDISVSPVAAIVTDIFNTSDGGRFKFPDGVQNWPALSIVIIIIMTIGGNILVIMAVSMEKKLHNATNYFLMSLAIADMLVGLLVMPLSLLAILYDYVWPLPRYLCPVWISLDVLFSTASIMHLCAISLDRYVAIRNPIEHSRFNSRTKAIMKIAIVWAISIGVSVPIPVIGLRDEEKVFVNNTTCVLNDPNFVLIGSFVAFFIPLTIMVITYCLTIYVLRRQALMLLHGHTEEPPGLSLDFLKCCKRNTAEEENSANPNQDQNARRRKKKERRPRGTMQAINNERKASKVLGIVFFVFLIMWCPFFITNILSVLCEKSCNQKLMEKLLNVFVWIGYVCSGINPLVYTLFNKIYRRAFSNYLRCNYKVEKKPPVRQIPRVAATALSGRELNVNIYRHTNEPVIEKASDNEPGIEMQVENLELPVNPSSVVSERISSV

[6] = biological target: 5-hydroxytryptamine receptor 2A (Homo sapiens) (UniProt P28223); test: Binding affinity to 5-HT2A (unknown origin)
Mus musculus [7] = test: as §1, with “[…] relative to control” for “analysis”; assay type: functional; parameters: scale not given: the % may be the effect or the level left; conditions: time 45-60 min
Procedure, shortened: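 Same LIRD protocol in BALB/c mice aged 5–8 weeks: 10 mg/kg ip in 25% DMSO/saline 30 min before 30 min of 15 kLux white light, with mydriatics given beforehand. OCT imaging one week later, centred on the optic nerve head. ONL thickness measured 500 μm from the ONH border and averaged over four quadrants. Compared with vehicle; Welch's ANOVA with Dunnett's T3.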

Mus musculus [8] = test: as §1, with “ERG a- and b-wave amplitude deterioration” for “ONL thinning”, “analysis relative to control” for “analysis”; assay type: functional; parameters: scale not given: the % may be the effect or the level left; conditions: time 45-60 min
Procedure, shortened: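 BALB/c albino mice aged 5–8 weeks, dark-adapted overnight. Dosed 10 mg/kg ip in 25% DMSO/75% saline 30 min before light. Pupils dilated with metaoxedrin (20 mg/mL) plus tropicamide (4 mg/mL) at 30 and 15 min prior. Exposed to 15 kLux white light for 30 min, freely moving. ERG a- and b-wave amplitudes recorded one week later at 10 cd·s/m2 stimulus. Compared with vehicle; mean ± SEM.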

Chain of 5-hydroxytryptamine receptor 2A (Homo sapiens) (P28223 whole entry): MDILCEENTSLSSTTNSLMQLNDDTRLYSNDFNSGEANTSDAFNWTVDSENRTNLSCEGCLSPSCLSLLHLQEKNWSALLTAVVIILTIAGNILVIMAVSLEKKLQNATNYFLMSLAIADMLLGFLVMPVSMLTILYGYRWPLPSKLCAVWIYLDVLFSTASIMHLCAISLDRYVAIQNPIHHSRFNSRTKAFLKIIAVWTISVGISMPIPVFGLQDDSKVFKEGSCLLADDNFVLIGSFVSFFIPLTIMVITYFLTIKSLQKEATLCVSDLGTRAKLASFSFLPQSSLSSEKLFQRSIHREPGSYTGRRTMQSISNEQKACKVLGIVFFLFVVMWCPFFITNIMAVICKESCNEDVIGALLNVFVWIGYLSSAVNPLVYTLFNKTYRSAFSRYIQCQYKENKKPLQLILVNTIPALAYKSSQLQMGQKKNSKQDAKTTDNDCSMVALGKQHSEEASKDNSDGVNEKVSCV
Chain of 5-hydroxytryptamine receptor 2B (Homo sapiens) (P41595 whole entry): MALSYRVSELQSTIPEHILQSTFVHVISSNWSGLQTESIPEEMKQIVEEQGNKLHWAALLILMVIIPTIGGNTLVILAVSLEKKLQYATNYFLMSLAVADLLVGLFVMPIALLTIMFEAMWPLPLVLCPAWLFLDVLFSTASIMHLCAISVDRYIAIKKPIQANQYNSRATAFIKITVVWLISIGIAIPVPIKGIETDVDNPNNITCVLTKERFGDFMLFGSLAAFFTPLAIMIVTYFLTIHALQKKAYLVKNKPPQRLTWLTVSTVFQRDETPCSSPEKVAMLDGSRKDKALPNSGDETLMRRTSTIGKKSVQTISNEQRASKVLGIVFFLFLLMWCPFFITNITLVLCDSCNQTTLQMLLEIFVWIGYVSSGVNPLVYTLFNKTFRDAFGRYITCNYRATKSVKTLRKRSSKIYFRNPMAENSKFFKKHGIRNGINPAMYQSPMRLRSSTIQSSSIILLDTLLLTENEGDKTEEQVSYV

| Structure (SMILES) | Activity (Mus musculus [1]) | Activity (Mus musculus [2]) | also measured |
| --- | --- | --- | --- |
| CN(C)CCn1cc(Cc2ccccn2)c2c(Br)cccc21 | Active | Active | – |
| CN1C[C@H](CO)C=C2c3cccc4[nH]cc(c34)C[C@H]21 | Active | Active | – |
| CN(C)CCn1cc(Cc2ccccn2)c2ccc(F)cc21 | inactive | inactive | – |
| CCN(CC)C(=O)[C@H]1CN(C)[C@H]2Cc3c[nH]c4cccc(c34)[C@@H]1C2 | inactive | inactive | Activity [3]: inactive; Activity [4]: inactive; Activity [5]: inactive; Activity [6]: inactive |
| CC(C)C[C@H]1C(=O)N2CCC[C@H]2[C@]2(O)O[C@](NC(=O)[C@@H]3C=C4c5cccc6[nH]c(Br)c(c56)C[C@H]4N(C)C3)(C(C)C)C(=O)N12 [BROMOCRIPTINE] | – | – | Activity (Mus musculus [7]): 70%; Activity (Mus musculus [8]): 70% |
| CN(C)CCn1cc(Cc2ccccn2)c2cc(F)ccc21 | inactive | inactive | – |
| CN1C[C@@H](CO)C=C2c3cccc4[nH]cc(c34)C[C@@H]21 | inactive | inactive | – |
| CN1C[C@H](CO)C=C2c3cccc4[nH]cc(c34)C[C@@H]21 | inactive | inactive | – |
| CN1C[C@@H](CO)C=C2c3cccc4[nH]cc(c34)C[C@H]21 | Active | Active | – |
| CN1C[C@@]2(C)C[C@]23c2cccc4[nH]cc(c24)C[C@@H]13 | Active | Active | – |
| CN1C[C@]2(C)C[C@@]23c2cccc4[nH]cc(c24)C[C@H]13 | Active | Active | – |
